In ChEMBL document CHEMBL1153285, “Synthesis and SAR of piperazinyl-N-phenylbenzamides as inhibitors of hepatitis C virus RNA replication in cell culture” (Bioorg Med Chem Lett, 2009):
Active and inactive are the calls of the source. No cut-off for these calls is given here.

System: Hepacivirus hominis
Assay: Inhibition of HCV NS5B deltaC21 polymerase
Conditions: not given
How it was run: (§1)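 Cell-free polymerase assays used purified NS5B in its ΔC55 and ΔC21 truncated forms.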

Q: For CC(C)(C)OC(=O)N1CCN(c2ccc(C(=O)Nc3ccc(O)cc3)cc2)CC1, which Activity is on record?
A: Its Activity is “inactive”.

System: Hepacivirus hominis
Assay: Inhibition of ATPase activity of HCV NS3/4A protease up to 10 uM
Conditions: not given
How it was run: (§2)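 Cell-free assays used purified protein, either the full-length NS3-4A complex or the separate protease and helicase domains. Compound was tested at concentrations up to 10 µM.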

Q: Which Activity does the source give for CC(C)(C)OC(=O)N1CCN(c2ccc(C(=O)Nc3ccc(O)cc3)cc2)CC1 here?
A: Its Activity is “inactive”.

System: Hepatitis C virus
Assay: Antiviral activity against HCV infected in human HUH7 cells assessed as inhibition of viral subgenomic RNA replication in presence of 10% fetal calf serum
Type: functional, organism-based, Hepacivirus hominis
Conditions: Huh-7
How it was run: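 Replication of subgenomic HCV RNA was measured in HUH-7 replicon cells using a modified Bartenschlager procedure. Results are reported as EC50 in µM.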

Q: How did the EC50 turn out when CC(C)(C)OC(=O)N1CCN(c2ccc(C(=O)Nc3ccc(F)cc3)cc2)CC1 was run?
A: Its EC50 is over 10000 nM.

Q: With CC(C)(C)OC(=O)N1CCN(c2ccc(C(=O)N[C@H]3CC[C@H](O)CC3)cc2)CC1 as the molecule, how does the EC50 read?
A: The EC50 was over 10000 nM.

Q: O=C(Nc1ccc(O)cc1)c1ccc(N2CCN(C(=O)NCc3ccccc3)CC2)cc1 was tested. Which EC50 did it give?
A: The EC50 was 2700 nM.

Q: With CC(C)(C)OC(=O)N1CCN(c2ccc(C(=O)Nc3cccc(Br)c3)cc2)CC1 as the molecule, how does the EC50 read?
A: The EC50 was 580 nM.

Q: With CC(C)(C)OC(=O)N1CCN(c2ccc(C(=O)Nc3ccc(/C=C/c4ccc(O)cc4)cc3)cc2)CC1 as the molecule, how does the EC50 read?
A: The EC50 was 140 nM.

Q: For CN(C(=O)c1ccc(N2CCN(C(=O)OC(C)(C)C)CC2)cc1)c1ccc(O)cc1, which EC50 is on record?
A: The EC50 was over 10000 nM.

Q: For CC(C)(C)OC(=O)N1CCN(c2ccc(C(=O)Nc3ccc(O)cc3)cc2)CC1, which EC50 is on record?
A: The EC50 was 160 nM.

Q: Which EC50 does the source give for CC(C)(C)NC(=O)N1CCN(c2ccc(C(=O)Nc3ccc(O)cc3)cc2)CC1 here?
A: Its EC50 is 470 nM.

Q: Which EC50 does the source give for O=C(Nc1ccc(O)cc1)c1ccc(N2CCN(C(=O)Nc3ccccc3)CC2)cc1 here?
A: Its EC50 is 19600 nM.

Q: How did the EC50 turn out when CC(C)(C)C(=O)N1CCN(c2ccc(C(=O)Nc3ccc(O)cc3)cc2)CC1 was run?
A: The EC50 was 780 nM.

Q: With CC(C)(C)OC(=O)N1CCN(c2cccc(C(=O)Nc3ccc(O)cc3)c2)CC1 as the molecule, how does the EC50 read?
A: Its EC50 is over 10000 nM.

Q: CC(C)(C)OC(=O)N1CCN(c2ccc(C(=O)Nc3ccc(C(=O)c4ccccc4)cc3)cc2)CC1 was tested. Which EC50 did it give?
A: Its EC50 is 690 nM.

Q: How did the EC50 turn out when CC(C)(C)OC(=O)N1CCC(c2ccc(C(=O)Nc3ccc(O)cc3)cc2)CC1 was run?
A: The EC50 was 1700 nM.

Q: For CC(C)(C)OC(=O)N1CCN(c2ccc(C(=O)Nc3cc[n+]([O-])cc3)cc2)CC1, which EC50 is on record?
A: The EC50 was over 10000 nM.

Q: How did the EC50 turn out when O=C(Nc1ccc(O)cc1)c1ccc(N2CCN(C(=O)Oc3ccccc3)CC2)cc1 was run?
A: Its EC50 is 4100 nM.

Q: Which EC50 does the source give for CC(C)(C)OC(=O)C1CCN(c2ccc(C(=O)Nc3ccc(O)cc3)cc2)CC1 here?
A: The EC50 was 1600 nM.

Q: Which EC50 does the source give for CN(C)c1ccc(NC(=O)c2ccc(N3CCN(C(=O)OC(C)(C)C)CC3)cc2)cc1 here?
A: The EC50 was over 10000 nM.

Q: CCOC(=O)N1CCN(c2ccc(C(=O)Nc3ccc(O)cc3)cc2)CC1 was tested. Which EC50 did it give?
A: Its EC50 is 9600 nM.

Q: With CC(=O)Nc1ccc(NC(=O)c2ccc(N3CCN(C(=O)OC(C)(C)C)CC3)cc2)cc1 as the molecule, how does the EC50 read?
A: Its EC50 is over 10000 nM.

Q: Which EC50 does the source give for CC(C)(C)OC(=O)N1CCN(c2ccc(C(=O)Nc3ccccc3)cc2)CC1 here?
A: Its EC50 is over 10000 nM.

Q: How did the EC50 turn out when CN(CCNC(=O)OC(C)(C)C)c1ccc(C(=O)Nc2ccc(O)cc2)cc1 was run?
A: Its EC50 is over 10000 nM.

Q: How did the EC50 turn out when O=C(Nc1ccc(O)cc1)c1ccc(N2CCN(C(=O)OCc3ccccc3)CC2)cc1 was run?
A: The EC50 was 550 nM.

Q: CC(C)(C)OC(=O)N1CCN(c2ccc(C(=O)Nc3ccc(C#N)cc3)cc2)CC1 was tested. Which EC50 did it give?
A: Its EC50 is 5600 nM.

System: Hepacivirus hominis
Assay: Inhibition of HCV NS5B deltaC55 polymerase
Conditions: not given
How it was run: as §1

Q: With CC(C)(C)OC(=O)N1CCN(c2ccc(C(=O)Nc3ccc(O)cc3)cc2)CC1 as the molecule, how does the Activity read?
A: The Activity was “inactive”.

System: Hepacivirus hominis
Assay: Inhibition of helicase activity of HCV NS3/4A protease up to 10 uM
Conditions: not given
How it was run: as §2

Q: With CC(C)(C)OC(=O)N1CCN(c2ccc(C(=O)Nc3ccc(O)cc3)cc2)CC1 as the molecule, how does the Activity read?
A: The Activity was “inactive”.
